Assay [1] in a line: SK-BR-3 cell growth inhibitors, pilot screen, 24 h, human (AID 572;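 active = viability at or below 10% of carrier control in both of two separate runs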;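 also: compound exposure lasted between 18 and 24 h rather than exactly 24 h; 100% = carrier-treated control wells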). The note with it: SK-BR-3 viability, CellTiter-Glo luminescence, at 10 µM, stronger effect = lower value.
Assay [2] in a line: HUVEC growth inhibition – cell-based, human, primary screen (AID 575;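 active = viability at or below 30% in both replicate assays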;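 also: 100% = median of untreated cell wells with 0.1% DMSO on each plate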). The note with it: HUVEC proliferation, CellTiter-Glo luminescence, 72 h; at 10 µM; stronger effect = lower value. The essentials:
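Test system – primary HUVEC, no more than 12 passages · Dosing – one dose, 10 µM final, 0.1% DMSO · Times – 72 h treatment at 37 °C · Measured by – ATP-based CellTiter-Glo luminescent read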

Assay [3] in a line: growth inhibitors of H69AR lung tumor, primary screen, human, duplicate replicates (AID 580;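 active = viability at or under a set limit in both replicates, limit being median viability minus 3 SD, cut at about 48% in these data, passing the limit was not always enough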;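 also: 100% = mean luminescence of untreated wells and 0% = no signal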). The note with it: H69AR lung tumor cells viability, ATP luminescence, 72 h; at 10 µM; stronger effect = lower value.
The nature of assay [4]: reversal of MRP1-mediated doxorubicin resistance, pilot screen, H69AR cells, doxorubicin co-treatment (AID 601). The note with it: CellTiter-Glo, 72 h, at 10 µM; for differential viability (reversal): stronger effect = higher value.
Assay [5] can be described thus: 384-well plate pilot, post-Golgi transport modulator project, inhibition of yeast transport mutant growth (AID 636; in the data active = inhibition above about 31%). The note with it: absorbance 615 nm, about 18 h, stronger effect = higher value.
Assay [6] can be described thus: growth suppression of yeast trafficking mutant, preliminary HTS, modulators of trafficking downstream of Golgi apparatus project, 1536-format plate, OD 615 nm (AID 637; in the data active = inhibition above about 30%). The note with it: yeast transport mutant growth, absorbance 615 nm, 18 h; stronger effect = higher value.
Where [7] appears, read: H69AR cells + 2 uM doxorubicin, measured here: viability with 2 uM doxorubicin, stronger effect = lower value.
The mark [8] stands for this setting: H69AR cells, compound alone cytotoxicity.

Calls of active or inactive are those of the source.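 The calls were made as follows, unless noted: active = viability loss from added drug above about 55%, and viability with drug at most 40%, in both replicates (limit read from the data, passing the limit was not always enough); inconclusive = both conditions met in only one replicate; inactive = neither replicate meets both conditions.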

Take `CCn1c(SCC(=O)NC)nnc1C(C)C`: the viability in assay [1] was 97% (inactive); in assay [2], 123% (inactive); in assay [3], 94.8% (inactive); in assay [4] (setting [7]), 85.8%; in assay [4] (setting [8]) it was 94.8%. Moreover, in assay [4] (H69AR cells + 2 uM doxorubicin), the differential viability (reversal) was 8.98% (inactive). The inhibition in assay [5] was -7.3% (inactive); in assay [6], -4.91% (inactive).

On to `CCc1nn(CC(=O)N2CCN(Cc3ccc4c(c3)OCO4)CC2)c(=O)c2cc3occc3n12`, for which the viability in assay [1] was 87% (inactive); in assay [2], 100% (inactive); in assay [3] it was 91.8% (inactive); in assay [4] (setting [7]) it was 94.2%; in assay [4] (setting [8]), 91.8%. In addition, the differential viability (reversal) in assay [4] (H69AR cells + 2 uM doxorubicin) is -2.36% (inactive). In addition, the inhibition in assay [5] is 0.14% (inactive); in assay [6] it was -4.55% (inactive).

With `Cc1ccc(NC(=O)CN(C)S(=O)(=O)c2cccc3nsnc23)cc1Cl`, the viability in assay [1] is 103% (inactive); in assay [2] it was 83.3% (inactive); in assay [3], 84.5% (inactive); in assay [4] (setting [7]), 92.2%; in assay [4] (setting [8]), 84.5%. The differential viability (reversal) in assay [4] (H69AR cells + 2 uM doxorubicin) was -7.79% (inactive). In addition, the inhibition in assay [5] is 1.76% (inactive); in assay [6] it was -3.09% (inactive).

As to `Cc1nc(-c2coc3cc(OCC(=O)O)ccc3c2=O)cs1`, the viability is 93% (inactive) in assay [1]; 107% (inactive) in assay [2]; 90.5% (inactive) in assay [3]; 89% in assay [4] (setting [7]); 90.5% in assay [4] (setting [8]). In addition, the differential viability (reversal) in assay [4] (H69AR cells + 2 uM doxorubicin) was 1.5% (inactive). For the same compound, the inhibition in assay [5] was -5.14% (inactive); in assay [6], -7.64% (inactive).

Take `O=C(Nc1ccc(NC(=O)C2CC2)cn1)c1ccccc1Cl`: the viability in assay [1] was 101% (inactive); in assay [2] it was 98.7% (inactive); in assay [3], 98.5% (inactive); in assay [4] (setting [7]) it was 91.4%; in assay [4] (setting [8]), 98.5%. Moreover, in assay [4] (H69AR cells + 2 uM doxorubicin), the differential viability (reversal) was 7.09% (inactive). Moreover, the inhibition in assay [5] is -2.13% (inactive); in assay [6], -2.91% (inactive).

With `COc1ccc(-n2nc3cc(C)c(N)c(Br)c3n2)cc1`, the viability is 74% (inactive) in assay [1]; 85.6% (inactive) in assay [2]; 65.5% (inactive) in assay [3]; 98.9% in assay [4] (setting [7]); 65.5% in assay [4] (setting [8]). The differential viability (reversal) in assay [4] (H69AR cells + 2 uM doxorubicin) was -33.4% (inactive). For the same compound, the inhibition in assay [5] is -6.3% (inactive); in assay [6], -1.45% (inactive).

For `Cc1cc(C)cc(OCC(=O)NC2=NCCS2)c1`, the viability in assay [1] was 100% (inactive); in assay [2] it was 87.5% (inactive); in assay [3], 96.1% (inactive); in assay [4] (setting [7]) it was 93.3%; in assay [4] (setting [8]), 96.1%. Besides, the differential viability (reversal) in assay [4] (H69AR cells + 2 uM doxorubicin) was 2.82% (inactive). For the same compound, the inhibition is 0.39% (inactive) in assay [5] and 1.48% (inactive) in assay [6].

`Cc1nnc(NC(=O)CCC(=O)N2CCC(C)CC2)s1`: the viability in assay [1] is 86% (inactive); in assay [2], 105% (inactive); in assay [3], 90.8% (inactive); in assay [4] (setting [7]), 88.9%; in assay [4] (setting [8]), 90.8%. The differential viability (reversal) in assay [4] (H69AR cells + 2 uM doxorubicin) is 1.93% (inactive). For the same compound, the inhibition in assay [5] was -3.01% (inactive); in assay [6] it was 1.64% (inactive).

As to `O=C(O)c1ccc(C2SCC(=O)N2Cc2ccccc2)cc1` (centres undefined), the viability is 95% (inactive) in assay [1]; 109% (inactive) in assay [2]; 96.9% (inactive) in assay [3]; 95.6% in assay [4] (setting [7]); 96.9% in assay [4] (setting [8]). In addition, the differential viability (reversal) in assay [4] (H69AR cells + 2 uM doxorubicin) is 1.26% (inactive). Also, the inhibition in assay [5] is -1.07% (inactive); in assay [6] it was 0% (inactive).

As to `CCC(CC)n1[nH]c(=O)c2c(C)cc(C)nc21`, the viability in assay [1] is 81% (inactive); in assay [2] it was 103% (inactive); in assay [3], 105% (inactive); in assay [4] (setting [7]), 90.5%; in assay [4] (setting [8]), 105%. Further, the differential viability (reversal) in assay [4] (H69AR cells + 2 uM doxorubicin) is 14.5% (inactive). In addition, the inhibition in assay [5] was -5.14% (inactive); in assay [6] it was -6% (inactive).

Take `O=C(Cn1cnc2c(cnn2-c2ccccc2)c1=O)NCCc1ccccc1`: the viability was 102% (inactive) in assay [1]; 91.6% (inactive) in assay [2]; 91.8% (inactive) in assay [3]; 90.8% in assay [4] (setting [7]); 91.8% in assay [4] (setting [8]). Moreover, in assay [4] (H69AR cells + 2 uM doxorubicin), the differential viability (reversal) is 0.99% (inactive). The figures for the inhibition in assay [5] and in assay [6] were -4.68% (inactive) and -5.74% (inactive), respectively.

Consider `Cc1nc2ccc(S(=O)(=O)NCC(=O)N(C)Cc3ccco3)cc2s1`, for which the viability in assay [1] was 109% (inactive); in assay [2] it was 95.6% (inactive); in assay [3], 91.6% (inactive); in assay [4] (setting [7]), 82.3%; in assay [4] (setting [8]) it was 91.6%. Also, the differential viability (reversal) in assay [4] (H69AR cells + 2 uM doxorubicin) was 9.31% (inactive). Also, the inhibition in assay [5] was -0.91% (inactive); in assay [6], 3.93% (inactive).

Take `C=CCNc1nc2c(c(=O)n(C)c(=O)n2C)n1CCCCCC`: the viability in assay [1] is 92% (inactive); in assay [2] it was 60.4% (inactive); in assay [3], 82.6% (inactive); in assay [4] (setting [7]), 82.4%; in assay [4] (setting [8]), 82.6%. In addition, the differential viability (reversal) in assay [4] (H69AR cells + 2 uM doxorubicin) is 0.165% (inactive). The results for the inhibition in assay [5] and in assay [6] were -5.73% (inactive) and 5.27% (inactive), respectively.

Take `c1ccc(Cn2nnnc2C(c2cccs2)N2CCSCC2)cc1` (centres undefined): the viability was 98% (inactive) in assay [1]; 93.1% (inactive) in assay [2]; 81.6% (inactive) in assay [3]; 84.2% in assay [4] (setting [7]); 81.6% in assay [4] (setting [8]). In addition, in assay [4] (H69AR cells + 2 uM doxorubicin), the differential viability (reversal) is -2.6% (inactive). Besides, the inhibition in assay [5] is -3.97% (inactive); in assay [6], -4.35% (inactive).

Take `C=CCN(CC=C)C(=O)Nc1cc(Cl)ccc1OC`: the viability in assay [1] was 83% (inactive); in assay [2] it was 95.3% (inactive); in assay [3], 96.9% (inactive); in assay [4] (setting [7]) it was 96.9%; in assay [4] (setting [8]), 96.9%. The differential viability (reversal) in assay [4] (H69AR cells + 2 uM doxorubicin) was 0% (inactive). In addition, the inhibition in assay [5] was -8.77% (inactive); in assay [6], -3.27% (inactive).

For `c1ccc2c(-c3nc(-c4ccncc4)no3)cccc2c1`, the viability in assay [1] is 56% (inactive); in assay [2], 86.4% (inactive); in assay [3] it was 102% (inactive); in assay [4] (setting [7]), 96.3%; in assay [4] (setting [8]) it was 102%. Besides, in assay [4] (H69AR cells + 2 uM doxorubicin), the differential viability (reversal) was 5.25% (inactive). The inhibition in assay [5] is -5.89% (inactive); in assay [6], 10.6% (inactive).

As for `CCOc1ccc2[nH]c(O)c(NC(C)=O)c2c1`, the viability in assay [1] was 95% (inactive); in assay [2], 100% (inactive); in assay [3] it was 94.8% (inactive); in assay [4] (setting [7]) it was 94.1%; in assay [4] (setting [8]) it was 94.8%. Further, the differential viability (reversal) in assay [4] (H69AR cells + 2 uM doxorubicin) is 0.61% (inactive). For the same compound, the inhibition was -4.86% (inactive) in assay [5] and 0.91% (inactive) in assay [6].

In the case of `CS(=O)(=O)N(CC(=O)NCc1ccncc1)Cc1ccc(Cl)cc1`, the viability was 104% (inactive) in assay [1]; 101% (inactive) in assay [2]; 98.3% (inactive) in assay [3]; 97.8% in assay [4] (setting [7]); 98.3% in assay [4] (setting [8]). Further, the differential viability (reversal) in assay [4] (H69AR cells + 2 uM doxorubicin) was 0.52% (inactive). The results for the inhibition in assay [5] and in assay [6] were -8.36% (inactive) and 0.81% (inactive), respectively.

The values above are taken from PubChem BioAssay.
